# Screening data from PubChem BioAssay.
# Most compounds without a hit are left out; they make up all but 2.3% or so of the library.
# CD11b adhes inh: blocks human CD11b/CD18 adhesion to fibrinogen. 93,000 tested, 0.54% active. AID 1497. inhibition, % at 10 µM. P05107+P11215. K562 CD11b/CD18 adhesion to fibrinogen, ATPlite luminescence; Mn2+ added to activate the integrin;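 active means primary inhibition of 50% or more at 10 µM, then 40% or more on retest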
# Target sequence (P05107 whole entry, looked up, other chains not shown): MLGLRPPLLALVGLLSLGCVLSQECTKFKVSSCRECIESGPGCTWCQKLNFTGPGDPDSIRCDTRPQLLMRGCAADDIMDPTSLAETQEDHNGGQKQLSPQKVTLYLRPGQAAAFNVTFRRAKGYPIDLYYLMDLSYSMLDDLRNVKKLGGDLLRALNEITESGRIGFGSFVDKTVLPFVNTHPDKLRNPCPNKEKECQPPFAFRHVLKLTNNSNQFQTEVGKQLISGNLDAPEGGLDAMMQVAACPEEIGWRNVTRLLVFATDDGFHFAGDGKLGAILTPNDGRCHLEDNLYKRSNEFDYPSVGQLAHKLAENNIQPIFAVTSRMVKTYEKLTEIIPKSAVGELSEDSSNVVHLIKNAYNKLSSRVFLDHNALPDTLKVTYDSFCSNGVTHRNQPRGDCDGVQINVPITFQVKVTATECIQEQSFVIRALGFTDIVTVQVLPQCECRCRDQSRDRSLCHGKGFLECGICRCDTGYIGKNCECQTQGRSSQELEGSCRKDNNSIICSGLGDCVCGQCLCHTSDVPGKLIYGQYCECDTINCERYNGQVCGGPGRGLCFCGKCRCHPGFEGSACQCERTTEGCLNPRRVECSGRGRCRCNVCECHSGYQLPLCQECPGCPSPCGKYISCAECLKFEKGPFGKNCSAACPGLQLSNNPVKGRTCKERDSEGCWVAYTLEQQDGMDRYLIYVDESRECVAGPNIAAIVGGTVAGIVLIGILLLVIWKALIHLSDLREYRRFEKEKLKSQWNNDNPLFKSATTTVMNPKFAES
# Ecoli tolC: blocks growth of E. coli BW25113 tolC mutant; OD615; growth inhibition, % at 10 µM (by protocol); 65,000 tested, 2.2% active; AID 573;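 active means growth inhibition at or above a cutoff equal to the mean over every tested compound plus 3 SD, cut at about 60% in these data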;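 further: growth measured after 20 h incubation at 37 °C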
#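 test system = E. coli BW25113 ΔtolC::kan bacteria | medium = LB with kanamycin 50 µg/mL | signal = OD at 615 nm | schedule = 37 °C, 20 h exposure | evaluation = % inhibition of E. coli growth | compound dosing = one dose of 10 µM final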
# Mac1 fbg enh: enhancers of human CD11b/CD18 binding to fibrinogen; activation, % at 10 µM; AID 1499; P05107+P11215; K562 CD11b/CD18 adhesion to fibrinogen, ATPlite luminescence; 93,000 tested, 0.07% active;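 active means 10 µM primary screen giving 50% or more activity, confirmed by 40% or more on retest at that dose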
# Pyk2 oligo antag: antagonists of human Pyk2 oligomerization. Q14289. Q293 cells, Pyk2 FERM NanoBiT luminescence; stronger effect = lower value. z-score (the deposit names both 25 µM and 10 µM). 99,000 tested, 0.83% active. AID 1347419;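 active means Z-score of -3 or lower, scaled per plate to the spread of control and sample wells; inactive means z-score above -3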;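 further: negative z-score means lost luminescence so less FERM oligomerization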
# E coli WT exp: blocks growth of wild type E. coli BW25113; OD600 absorbance; growth inhibition, % at 100 µM; 98,000 tested, 0.15% active; AID 710;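 active means growth inhibition above about 50% at one test dose, limit read from the data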;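 further: growth measured after 20 h incubation at 37 °C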
# Numbers without * were called inactive; . = no result shown.
SMILES,CD11b adhes inh,Ecoli tolC,Mac1 fbg enh,Pyk2 oligo antag,E coli WT exp
O=C(CN1CCOCC1)Nc1nc2ccc(Br)cc2s1,-10,.,2,1,4
Cc1nc(N2CCC(C)CC2)c2oc3ccccc3c2n1,48,.,-6,-0.29,-2
O=S(=O)(Nc1ccc(-c2nc3cccnc3s2)cc1)c1cccs1,-34,18,-3,.,-4
CCOc1cc(/C=N/O)cc(Br)c1OCc1ccc(Cl)cc1,.,.,.,-0.65,-3
CCOC(=O)c1c(-c2cccs2)csc1NC(=O)CN1CC(C)OC(C)C1 (stereo unspecified),2,68*,12,-2.1,-15
CC(Oc1ccccc1Br)C(=O)N1CCc2ccccc21 (stereo unspecified),5,69*,0,-1,6
CCCc1[nH]nc2c1C(c1cc(OC)cc(OC)c1)C(C#N)=C(N)O2 (stereo unspecified),3,-5,-4,-1.4,1
N#Cc1c(N2CCCCC2)nc(N2CCCCC2)c2c1CCN(Cc1ccccc1)C2,.,14,.,-0.39,-14
Cc1ccc(C)c(N2CCN(S(=O)(=O)c3ccc4c(c3)OCCO4)CC2)c1,12,34,1,-3.9*,-14
CCOc1ccc(-c2nc(C#N)c(N3CCCCCC3)o2)cc1,26,68*,1,.,-14
CCOc1ccc(NC2c3ccccc3C(=O)N2Cc2ccco2)cc1 (stereo unspecified),30,1,-2,.,7
CCOc1ccc(OCCSc2nnnn2-c2ccccc2)cc1,28,.,-2,-4.1*,-1
CCn1c(SC)nnc1-c1sc2cc(Cl)ccc2c1Cl,17,77*,5,0.67,-7
Cc1ccc(NC(=O)N(Cc2nc3ccccc3c(=O)[nH]2)Cc2cccs2)cc1,5,.,0,.,.
COc1ccc(CCNc2oc(COc3ccccc3F)nc2C#N)cc1OC,-9,33,0,0.04,-13
COC(=O)c1onc(-c2c(C)cc(C)cc2C)c1C(=O)OC,.,.,.,1.1,6
COCCn1c(SCC(=O)Nc2sccc2C(N)=O)nc2cc(Cl)ccc2c1=O,-12,.,-2,-3*,-1
O=C(CC1CCCCC1)Nc1ncn[nH]1,-11,.,-1,0.77,15
Cc1ccc(C)c(N2CCN(S(=O)(=O)c3ccc4[nH]c(=O)c(=O)[nH]c4c3)CC2)c1,-9,31,-1,0.24,-17
O=C(Nc1cccnc1)C1COc2ccccc2O1 (stereo unspecified),.,.,.,0.87,15
Cc1cccc(Nc2nc(-c3ccccn3)cs2)n1,-4,98*,4,-0.14,37
CCN1CCN(S(=O)(=O)c2ccc(C)c([N+](=O)[O-])c2)CC1,3,.,-2,.,.
CCSCC1COC(c2cccn2Cc2ccc(C)cc2)=N1 (stereo unspecified),.,61*,.,0.18,2
Cc1cc(N2CCCCCC2)nc(-c2ccccc2O)n1,17,81*,4,-1.1,0
Clc1ccccc1CSc1nnc(-c2ccccn2)n1Cc1ccco1,-5,91*,-3,-2.5,-6
SMILES,CD11b adhes inh,Ecoli tolC,Mac1 fbg enh,Pyk2 oligo antag,E coli WT exp
CCCCn1c(NC(=O)c2ccccc2)c(C#N)c2nc3ccccc3nc21,99*,67*,-10,-2.4,2
COc1ccc(Cn2nnnc2C(c2cccs2)N2CCN(c3ccccc3)CC2)cc1 (stereo unspecified),8,19,-2,-1.9,-11
CCn1c(C)nc2cc(-c3nnc(-c4c(-c5ccccc5)noc4C)o3)ccc21,0,6,-5,-3.1*,-23
CCOC(=O)C1=NN(C(=O)Nc2ccc(OC)cc2)C2C(=O)N(c3cccc(C(F)(F)F)c3)C(=O)C12 (stereo unspecified),-10,.,5,-0.06,-4
C/C(CC(=O)NCc1ccccc1)=N\NC(=O)c1cnccn1,-10,.,0,.,.
CCOc1ccc2nc(NC(=O)C(CC)Sc3nc(C)cc(=O)[nH]3)sc2c1 (stereo unspecified),28,67*,-2,0.26,-2
CCCC(=O)Nc1sc(C)c(-c2ccc(C(C)CC)cc2)c1C#N (stereo unspecified),.,.,.,3,-11
O=C(COc1ccc2ccccc2c1Br)Nc1ncn[nH]1,-14,-2,-4,0.08,5
CCOC(=O)N1CCN(c2nc(N(c3ccccc3)c3ccccc3)nc(-n3ccnc3)n2)CC1,.,66*,.,.,.
CCOC(=O)c1c(C)n(CC(O)c2ccccc2)c2ccc(O)cc12 (stereo unspecified),-8,49,-1,-3*,2
Cc1ccc(NC(=O)CSC2=C(C#N)C(c3ccco3)C3=C(CC(C)(C)CC3=O)N2)cc1 (stereo unspecified),12,69*,-3,-3.4*,-13
C=CCSc1nc2c(c(=N)n1CC=C)C1CCCC1S2 (stereo unspecified),3,96*,0,0.25,6
Cc1ccc(Nc2nc(N)nc(CN3CCN(c4ccccc4)CC3)n2)cc1Cl,0,77*,3,-0.59,-1
COc1ccc2c(-c3ccccc3)cc(N3CCOCC3)nc2c1,-7,100*,1,-0.71,-14
O=C1COc2ccc(-c3csc(=Nc4ccc(OC(F)F)cc4)n3CC3CCCO3)cc2N1 (stereo unspecified),.,.,.,-1.1,-8
COC(=O)C/C(C)=N/Nc1ccc(S(=O)(=O)N2CCCC2)cc1[N+](=O)[O-],14,.,4,.,.
O=C(NC1CCCC1)C(c1ccccc1)N(Cc1ccc2c(c1)OCO2)C(=O)Cc1cccs1 (stereo unspecified),.,.,.,-3.1*,.
O=C(O)c1ccc(Cn2cc(Cl)cn2)cc1,-6,-18,-1,0.15,-14
COc1ccc(CCNc2oc(COc3ccc(F)cc3)nc2C#N)cc1,10,96*,8,-0.24,1
CN(Cc1ccccc1)c1nc2c(c(=O)n(C)c(=O)n2C)n1CCCc1ccccc1,-28,100*,-1,-0.63,-16
CC(=O)C1=C(O)C(=O)N(c2cccc(C(=O)O)c2)C1c1ccc(F)cc1 (stereo unspecified),5,6,-1,-0.51,.
O=[N+]([O-])c1ccc(COc2ccc(-c3[nH]ncc3-c3ccccc3)c(O)c2)cc1,38,.,0,.,.
CC1(C)Cc2c(cnn2-c2ccccc2)-c2c1c1ccccc1n2CC(O)CBr (stereo unspecified),21,.,0,0.88,-2
CCN(CC(=O)Nc1cccc(OC)c1)c1ncnc2sc(C)c(C)c12,-3,.,5,.,.
Cn1c(NC(=O)c2cc(-c3ccc4c(c3)OCO4)nc3ccccc23)cc(=O)n(C)c1=O,.,27,.,-4*,-7
SMILES,CD11b adhes inh,Ecoli tolC,Mac1 fbg enh,Pyk2 oligo antag,E coli WT exp
Cc1ccc(NC(=O)Cn2c(=O)n(CCCC(=O)NCc3ccco3)c(=O)c3ccccc32)cc1,-16,-23,-2,-3.1*,-9
O=C(Oc1ccccc1)c1cc2ccccc2o1,-30,71*,4,0.57,9
COC(=O)c1[nH]c2ccc(F)cc2c1NS(=O)(=O)c1ccc(OC)cc1OC,-19,36,0,-1,-3
N#Cc1c(N)nc(SCc2ccncc2)c(C#N)c1-c1cccs1,-9,-5,2,-3.9*,-11
COC(=O)c1[nH]c2cc(OC)ccc2c1N,6,-16,-1,-0.06,4
CCOC(=O)N1CCN(S(=O)(=O)c2ccc(OC)c(Cl)c2Cl)CC1,12,3,-2,-0.6,-3
